Converted amounts (≈) assume the structure as drawn.
Key:
Type in all cases: functional
Escherichia coli [1] = assay: Antimicrobial activity against Escherichia coli MTCC 724 at 50 ug/ml after 24 hrs by disc diffusion method; details: MTCC 724, 24 h, read-out: DIZ
In short: (§1)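 Agar diffusion read-out is the diameter of the inhibition zone in mm. Each test was run in six replicates and reported as mean ± standard deviation, taken from at least three determinations.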

Staphylococcus aureus [2] = assay: Antimicrobial activity against Staphylococcus aureus MTCC 96 at 100 ug/ml after 24 hrs by disc diffusion method; details: MTCC 96, 24 h, read-out: DIZ; in short: as §1
Aspergillus niger [3] = assay: Antimicrobial activity against Aspergillus niger MTCC 281 at 50 ug/ml after 48 hrs by disc diffusion method; details: for zone of inhibition at 50 µg/mL: MTCC 281, 48 h, read-out: DIZ; in short: as §1
Bacillus cereus [4] = assay: Antimicrobial activity against Bacillus cereus MTCC 8372 at 50 ug/ml after 24 hrs by disc diffusion method; details: MTCC 8372, 24 h, read-out: DIZ; in short: as §1
Staphylococcus aureus [5] = assay: Antimicrobial activity against Staphylococcus aureus MTCC 96 at 50 ug/ml after 24 hrs by disc diffusion method; details: MTCC 96, 24 h, read-out: DIZ; in short: as §1
Bacillus cereus [6] = assay: Antimicrobial activity against Bacillus cereus MTCC 8372 after 24 hrs by microdilution method; details: MTCC 8372, 24 h
In short: (§2)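 The minimal inhibitory concentration was determined by dilution, alongside minimal bactericidal concentration for bacterial strains and minimal fungicidal concentration for fungal strains. Tests were run in six replicates, and the value is the mean of at least three determinations.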

Bacillus cereus [7] = assay: Antimicrobial activity against Bacillus cereus MTCC 8372 at 100 ug/ml after 24 hrs by disc diffusion method; details: MTCC 8372, 24 h, read-out: DIZ; in short: as §1
Klebsiella pneumoniae [8] = assay: Antimicrobial activity against Klebsiella pneumoniae MTCC 3384 at 100 ug/ml after 24 hrs by disc diffusion method; details: MTCC 3384, 24 h, read-out: DIZ; in short: as §1
Fusarium oxysporum [9] = assay: Antimicrobial activity against Fusarium oxysporum MTCC 284 at 100 ug/ml after 48 hrs by disc diffusion method; details: for zone of inhibition at 100 µg/mL: MTCC 284, 48 h, read-out: DIZ; in short: as §1
Fusarium verticillioides [10] = assay: Antimicrobial activity against Fusarium moniliforme MTCC 156 after 48 hrs by microdilution method; in short: as §2
Aspergillus flavus [11] = assay: Antimicrobial activity against Aspergillus flavus MTCC 873 at 50 ug/ml after 48 hrs by disc diffusion method; details: for zone of inhibition at 50 µg/mL: MTCC 873, 48 h, read-out: DIZ; in short: as §1
Aspergillus niger [12] = assay: Antimicrobial activity against Aspergillus niger MTCC 281 after 48 hrs by microdilution method; in short: as §2
Fusarium oxysporum [13] = assay: Antimicrobial activity against Fusarium oxysporum MTCC 284 after 48 hrs by microdilution method; in short: as §2
Escherichia coli [14] = assay: Antimicrobial activity against Escherichia coli MTCC 724 after 24 hrs by microdilution method; details: MTCC 724, 24 h; in short: as §2
Klebsiella pneumoniae [15] = assay: Antimicrobial activity against Klebsiella pneumoniae MTCC 3384 after 24 hrs by microdilution method; details: MTCC 3384, 24 h; in short: as §2
Klebsiella pneumoniae [16] = assay: Antimicrobial activity against Klebsiella pneumoniae MTCC 3384 at 50 ug/ml after 24 hrs by disc diffusion method; details: MTCC 3384, 24 h, read-out: DIZ; in short: as §1
Escherichia coli [17] = assay: Antimicrobial activity against Escherichia coli MTCC 724 at 100 ug/ml after 24 hrs by disc diffusion method; details: MTCC 724, 24 h, read-out: DIZ; in short: as §1
Fusarium oxysporum [18] = assay: Antimicrobial activity against Fusarium oxysporum MTCC 284 at 50 ug/ml after 48 hrs by disc diffusion method; details: for zone of inhibition at 50 µg/mL: MTCC 284, 48 h, read-out: DIZ; in short: as §1
Staphylococcus aureus [19] = assay: Antimicrobial activity against Staphylococcus aureus MTCC 96 after 24 hrs by microdilution method; details: MTCC 96, 24 h; in short: as §2
Aspergillus flavus [20] = assay: Antimicrobial activity against Aspergillus flavus MTCC 873 after 48 hrs by microdilution method; in short: as §2
Fusarium verticillioides [21] = assay: Antimicrobial activity against Fusarium moniliforme MTCC 156 at 100 ug/ml after 48 hrs by disc diffusion method; details: for zone of inhibition at 100 µg/mL: MTCC 156, 48 h, read-out: DIZ; in short: as §1
Fusarium verticillioides [22] = assay: Antimicrobial activity against Fusarium moniliforme MTCC 156 at 50 ug/ml after 48 hrs by disc diffusion method; details: for zone of inhibition at 50 µg/mL: MTCC 156, 48 h, read-out: DIZ; in short: as §1
Aspergillus niger [23] = assay: Antimicrobial activity against Aspergillus niger MTCC 281 at 100 ug/ml after 48 hrs by disc diffusion method; details: for zone of inhibition at 100 µg/mL: MTCC 281, 48 h, read-out: DIZ; in short: as §1
Aspergillus flavus [24] = assay: Antimicrobial activity against Aspergillus flavus MTCC 873 at 100 ug/ml after 48 hrs by disc diffusion method; details: for zone of inhibition at 100 µg/mL: MTCC 873, 48 h, read-out: DIZ; in short: as §1

Compound | zone of inhibition at 50 µg/mL (Escherichia coli [1]) [mm] | zone of inhibition at 100 µg/mL (Staphylococcus aureus [2]) [mm] | zone of inhibition at 50 µg/mL (Aspergillus niger [3]) [mm] | zone of inhibition at 50 µg/mL (Bacillus cereus [4]) [mm] | zone of inhibition at 50 µg/mL (Staphylococcus aureus [5]) [mm] | MBC (Bacillus cereus [6]) [mg/L] | MIC (Bacillus cereus [6]) [mg/L] | zone of inhibition at 100 µg/mL (Bacillus cereus [7]) [mm] | zone of inhibition at 100 µg/mL (Klebsiella pneumoniae [8]) [mm] | zone of inhibition at 100 µg/mL (Fusarium oxysporum [9]) [mm] | MFC (Fusarium verticillioides [10]; MTCC 156, 48 h) [mg/L] | MIC (Fusarium verticillioides [10]; MTCC 156, 48 h) [mg/L] | MBC (Escherichia coli [14]) [mg/L] | MIC (Escherichia coli [14]) [mg/L] | MBC (Klebsiella pneumoniae [15]) [mg/L] | MIC (Klebsiella pneumoniae [15]) [mg/L] | zone of inhibition at 50 µg/mL (Klebsiella pneumoniae [16]) [mm] | zone of inhibition at 100 µg/mL (Escherichia coli [17]) [mm] | MBC (Staphylococcus aureus [19]) [mg/L] | MIC (Staphylococcus aureus [19]) [mg/L] | further results
COc1ccc(-c2nnc(-c3c(-c4ccccc4)nn(-c4ccccc4)c3C)o2)cc1 | 8 | 12 | 6 | 5 | 6 | 220 (≈ 539 µM) | 35 (≈ 85.7 µM) | 12 | 11 | 12 | 290 (≈ 710 µM) | 50 (≈ 122 µM) | 235 (≈ 575 µM) | 45 (≈ 110 µM) | 240 (≈ 588 µM) | 45 (≈ 110 µM) | 9 | 12 | 225 (≈ 551 µM) | 35 (≈ 85.7 µM) | zone of inhibition at 50 µg/mL (Aspergillus flavus [11]): 8 mm; MFC (Aspergillus niger [12]; MTCC 281, 48 h): 275 mg/L (≈ 673 µM); MIC (Aspergillus niger [12]; MTCC 281, 48 h): 45 mg/L (≈ 110 µM); MFC (Fusarium oxysporum [13]; MTCC 284, 48 h): 280 mg/L (≈ 685 µM); MIC (Fusarium oxysporum [13]; MTCC 284, 48 h): 50 mg/L (≈ 122 µM); zone of inhibition at 50 µg/mL (Fusarium oxysporum [18]): 8 mm; MFC (Aspergillus flavus [20]; MTCC 873, 48 h): 270 mg/L (≈ 661 µM); MIC (Aspergillus flavus [20]; MTCC 873, 48 h): 45 mg/L (≈ 110 µM); zone of inhibition at 100 µg/mL (Fusarium verticillioides [21]): 11 mm; zone of inhibition at 50 µg/mL (Fusarium verticillioides [22]): 9 mm; zone of inhibition at 100 µg/mL (Aspergillus niger [23]): 12 mm; zone of inhibition at 100 µg/mL (Aspergillus flavus [24]): 14 mm
CN(C)[C@@H]1C(O)=C(C(N)=O)C(=O)[C@@]2(O)C(O)=C3C(=O)c4c(O)cccc4[C@@](C)(O)[C@H]3C[C@@H]12 [TETRACYCLINE] | 18 | 20 |  | 10 | 9 | 120 (≈ 270 µM) | 4 (≈ 9 µM) | 21 | 20 |  |  |  | 120 (≈ 270 µM) | 12 (≈ 27 µM) | 120 (≈ 270 µM) | 8 (≈ 18 µM) | 12 | 30 | 120 (≈ 270 µM) | 10 (≈ 22.5 µM) | 
COc1cc(-c2nnc(-c3c(-c4cc(OC)c(OC)c(OC)c4)nn(-c4ccccc4)c3C)o2)cc(OC)c1OC | 21 | 24 | 11 | 12 | 10 | 160 (≈ 286 µM) | 20 (≈ 35.8 µM) | 23 | 21 | 21 | 225 (≈ 403 µM) | 25 (≈ 44.8 µM) | 150 (≈ 269 µM) | 20 (≈ 35.8 µM) | 155 (≈ 277 µM) | 20 (≈ 35.8 µM) | 11 | 36 | 150 (≈ 269 µM) | 20 (≈ 35.8 µM) | zone of inhibition at 50 µg/mL (Aspergillus flavus [11]): 18 mm; MFC (Aspergillus niger [12]; MTCC 281, 48 h): 225 mg/L (≈ 403 µM); MIC (Aspergillus niger [12]; MTCC 281, 48 h): 25 mg/L (≈ 44.8 µM); MFC (Fusarium oxysporum [13]; MTCC 284, 48 h): 220 mg/L (≈ 394 µM); MIC (Fusarium oxysporum [13]; MTCC 284, 48 h): 25 mg/L (≈ 44.8 µM); zone of inhibition at 50 µg/mL (Fusarium oxysporum [18]): 14 mm; MFC (Aspergillus flavus [20]; MTCC 873, 48 h): 215 mg/L (≈ 385 µM); MIC (Aspergillus flavus [20]; MTCC 873, 48 h): 30 mg/L (≈ 53.7 µM); zone of inhibition at 100 µg/mL (Fusarium verticillioides [21]): 22 mm; zone of inhibition at 50 µg/mL (Fusarium verticillioides [22]): 12 mm; zone of inhibition at 100 µg/mL (Aspergillus niger [23]): 25 mm; zone of inhibition at 100 µg/mL (Aspergillus flavus [24]): 23 mm
NYSTATIN |  |  |  |  |  |  |  |  |  |  |  |  |  |  |  |  |  |  |  |  | inhibition zone (IZ) (Aspergillus niger [3]): 10 mm; inhibition zone (IZ) (Fusarium oxysporum [9]): 30 mm; MFC (Fusarium verticillioides [10]): 100 mg/L; MIC (Fusarium verticillioides [10]): 12 mg/L; inhibition zone (IZ) (Aspergillus flavus [11]): 16 mm; MFC (Aspergillus niger [12]): 100 mg/L; MIC (Aspergillus niger [12]): 10 mg/L; MFC (Fusarium oxysporum [13]): 100 mg/L; MIC (Fusarium oxysporum [13]): 15 mg/L; inhibition zone (IZ) (Fusarium oxysporum [18]): 16 mm; MFC (Aspergillus flavus [20]): 100 mg/L; MIC (Aspergillus flavus [20]): 8 mg/L; inhibition zone (IZ) (Fusarium verticillioides [21]): 28 mm; inhibition zone (IZ) (Fusarium verticillioides [22]): 12 mm; inhibition zone (IZ) (Aspergillus niger [23]): 25 mm; inhibition zone (IZ) (Aspergillus flavus [24]): 20 mm
